High-throughput results deposited in PubChem BioAssay by several laboratories.
CASP6 VEID inh: human caspase-6 inhibitors, primary screen, biochemical, VEID-R110 fluorescence, single point, set 2; purified caspase-6, Z-VEID-R110 cleavage fluorescence; inhibition, % at 12.5 µM; 0.53% of 350,000 active;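 active = mean inhibition across replicates at least about 35%, with every replicate also reaching that limit, limit read from the data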;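 note: 0% = median of neutral control wells and 100% = no fluorescence left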
NSD2 inh: NSD2 histone methyltransferase inhibitors, primary screen, biochemical, AlphaScreen, single concentration, set 2 | Histone-lysine N-methyltransferase NSD2 (Homo sapiens), O96028 | NSD2 peptide methylation, 120 min | inhibition, % at 12.5 µM | 0.54% of 310,000 active
HCV NS3 hel inh: inhibitors of HCV NS3 helicase, primary screen, biochemical, Cy5 molecular beacon fluorescence; Hepatitis C virus NS3 helicase; NS3 helicase DNA unwinding; inhibition, % at 10.9 µM; 0.56% of 290,000 active; AID 1800, 2009;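 active = inhibition above the mean of all tested compounds plus 3 SD, set per campaign, cut at about 35% in these data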;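 note: 0% = DMSO wells and 100% = thioflavine S control wells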
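test system = hepatitis C virus NS3 helicase domain fragment enzyme | reagent = annealed dual-labelled DNA beacon duplex, ATP-started | times = 1 h at 25 °C | detection = Cy5 fluorescence, 0 and 60 min reads | read-out basis = percent inhibition from t60/t0 fluorescence ratio | control set = DMSO and thioflavine S | replication = one well per compound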
DNMT1 inh: human DNMT1 methyltransferase inhibitors, primary screen, biochemical, molecular beacon, fluorescence, HinP1I cleavage, uHTS | inhibition (reported as % activation of signal), % at 10 µM | DNA (cytosine-5)-methyltransferase 1 (Homo sapiens), P26358 | AID 588458, 2011 | 0.83% of 360,000 active
Beacon interf DR: spectral interference with molecular beacon fluorescence, dose response, artefact control for DNMT1 inhibitor project, biochemical, fluorescent molecular beacon; shares compounds with DNMT1 inh; spectral interference counter-screen; IC50, µM; 200 tested, under 10 active; AID 602382, 2012; call rule not given here
DNMT1 confirm: DNMT1 methyltransferase inhibitor retest, confirmation, biochemical, molecular beacon, fluorescence, single concentration | shares compounds with DNMT1 inh | DNMT1 molecular beacon HinP1I cleavage | inhibition, % at 10 µM | 8% of 2,300 active | AID 602385, 2012;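 active = average inhibition of at least 30% in the single-concentration confirmation test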
DNMT1 interf: beacon fluorescence artifact counter-screen. 1% of 2,300 active. activation (fluorescence interference), % at 10 µM. shares compounds with DNMT1 inh. DNMT1 molecular beacon spectral interference counterscreen, fluorescence 485/520. AID 602387;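 active = activation of at least 30% at 10 µM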;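 note: DNMT1 catalytic domain with a HinP1I cleavage step and a FAM/dabcyl DNA beacon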
Active calls of the source: *. Rows were chosen to be rich in hits. Some 1.5% of all compounds tested hit in one or more screens of this group. Cut-off read from the data, not from the text of the source, unless noted: active = inhibition above about 50%; inactive = the rest.

Cc1cc(NS(=O)(=O)c2ccc(NC(=O)/C=C/c3c(F)cccc3Cl)cc2)no1 was read as CASP6 VEID inh 2, NSD2 inh 4, HCV NS3 hel inh -14 and DNMT1 inh -2.
CNc1ccc([N+](=O)[O-])cc1-c1nc2ccccc2[nH]c1=O was read as CASP6 VEID inh 3, HCV NS3 hel inh 1, DNMT1 inh 51*, DNMT1 confirm 1 and DNMT1 interf -5.
For N#Cc1c(SCC(=O)Nc2nccs2)nc2c(c1-c1ccco1)CCCC2 the results were NSD2 inh 0, HCV NS3 hel inh -3, DNMT1 inh 60*, DNMT1 confirm 5 and DNMT1 interf 0.
C[C@@H]1CN([C@@H](C)CO)C(=O)c2cc(NS(=O)(=O)c3cn(C)cn3)ccc2O[C@@H](C)CCCCO[C@@H]1CN(C)S(=O)(=O)c1ccc(Cl)cc1 was read as CASP6 VEID inh -2.
`NC(=O)CC(NC(=O)Cc1ccc(Br)cc1)c1ccc(NCCc2ccc(F)cc2)c([N+](=O)[O-])c1` (stereo not drawn) gave CASP6 VEID inh -3, DNMT1 inh 53*, DNMT1 confirm 2 and DNMT1 interf 0.
COC(=O)C1CCN(C(=O)CSc2nc3nc(C)cc(C)n3n2)CC1 was read as CASP6 VEID inh -5, NSD2 inh -1, DNMT1 inh 63*, DNMT1 confirm 1 and DNMT1 interf 2.
`O=C1CCCc2c1sc1nc3n(c(=O)c21)CCCCC3` gave NSD2 inh -1, HCV NS3 hel inh 6 and DNMT1 inh 7.
For Cc1ccc(C(=O)O)cc1-c1ccc(/C=C2/NC(=O)N(c3ccccc3)C2=O)o1 the results were NSD2 inh 28, HCV NS3 hel inh 16, DNMT1 inh 92*, Beacon interf DR >99, DNMT1 confirm 34* and DNMT1 interf -2.
CC(C)OCCCNC(=O)CN1C(=O)CSc2ccc(S(=O)(=O)N3CCCCC3)cc21 was read as CASP6 VEID inh -7, NSD2 inh 2, HCV NS3 hel inh 4, DNMT1 inh 69*, DNMT1 confirm 8 and DNMT1 interf -2.
Screening O=C(O)c1ccc(-c2ccc(/C=C3\NC(=O)N(Cc4ccc(Cl)cc4)C3=O)o2)cc1 returned CASP6 VEID inh 8, NSD2 inh 6, HCV NS3 hel inh 0 and DNMT1 inh 19.
Screening O=C(CCN1C(=O)/C(=C/c2cccc(Br)c2)SC1=S)NNC(=O)c1cccnc1 returned CASP6 VEID inh 1, NSD2 inh -1, HCV NS3 hel inh 2, DNMT1 inh 71*, DNMT1 confirm 3 and DNMT1 interf -1.
For CN1C(=O)c2cc(NC(=O)c3ccccc3Cl)ccc2OC[C@@H]2O[C@H](CC(=O)NCC(F)(F)F)CC[C@@H]21 the results were CASP6 VEID inh -1.
Screening COc1ccc(/C=N/Nc2cc(N(C)C)nc(N(C)C)n2)cc1 returned CASP6 VEID inh 8, NSD2 inh 33, HCV NS3 hel inh -7, DNMT1 inh 51*, DNMT1 confirm -3 and DNMT1 interf -11.
Screening CCN(C(=O)COC(=O)/C=C/c1ccc(F)cc1)C1CCCCC1 returned CASP6 VEID inh 2, NSD2 inh 0 and DNMT1 inh -5.
Screening Cc1cc(/C=C2\C(=N)N3N=C(c4ccco4)SC3=NC2=O)c(C)n1Cc1ccccc1 returned CASP6 VEID inh -1, NSD2 inh 12, HCV NS3 hel inh 24 and DNMT1 inh 22.
`COc1cccc(N=Nc2c(=O)[nH]n3c(=O)c4c([nH]c23)CCC4)c1` gave NSD2 inh 7, HCV NS3 hel inh 15, DNMT1 inh 60*, DNMT1 confirm -1 and DNMT1 interf -5.
Screening CN(C)c1ccc(C=c2c3ccccc3n3c2c2ccccc2[n+]3C)cc1 returned CASP6 VEID inh -26 and DNMT1 inh 29.
NC(=S)NN=C1c2cc(Cl)ccc2-c2c1cc(Cl)cc2[N+](=O)[O-] was read as NSD2 inh -4, DNMT1 inh 51*, DNMT1 confirm 2 and DNMT1 interf -7.
CC(C)c1ccc(NC(=O)c2ccccc2NC(=O)C2CC=CCC2C(=O)O)cc1 (stereo not drawn) was read as CASP6 VEID inh 3, NSD2 inh -1, HCV NS3 hel inh 13 and DNMT1 inh 0.
Screening CN1CCN(C(=O)/C=C/c2ccc([N+](=O)[O-])o2)CC1 returned CASP6 VEID inh 1, NSD2 inh 1, HCV NS3 hel inh -3 and DNMT1 inh 4.
Screening COc1ccc(C(C(=O)NCC2CCCO2)N(C(=O)CNC(=O)c2ccco2)c2ccccc2)cc1OC (stereo not drawn) returned CASP6 VEID inh 3, NSD2 inh 1, HCV NS3 hel inh -2 and DNMT1 inh 3.
For CO[C@H]1CC[C@H]2CCN(C)C(=O)[C@H](C)[C@H](OC)CN(C)C(=O)c3cccc(C#N)c3OC[C@@H]1O2 the results were CASP6 VEID inh 1.
Screening C[C@@H]1CCCCO[C@H](CN(C)Cc2ccc(C(=O)O)cc2)[C@@H](C)CN([C@@H](C)CO)C(=O)c2cc(NC(=O)C3CCCCC3)ccc2O1 returned CASP6 VEID inh 15.
`Cc1cc(C)nc(NN=CC2=C(N3CCOCC3)/C(=C/c3ccc(Cl)cc3)CC2)n1` gave CASP6 VEID inh 2, NSD2 inh 2 and DNMT1 inh -13.
For O=C(C[C@@H]1C[C@@H]2c3cc(NC(=O)Nc4ccccc4)ccc3O[C@@H]2[C@H](CO)O1)NCc1cccc(F)c1 the results were CASP6 VEID inh -2.
CCN(CC)C(=O)c1ccc2nc3ccccc3nc2c1 was read as CASP6 VEID inh 3, NSD2 inh -4, HCV NS3 hel inh 2 and DNMT1 inh 1.
For COc1ccc(NC(=O)Nc2ccc3c(c2)C(=O)N([C@H](C)CO)C[C@@H](C)[C@@H](CN(C)C(=O)Nc2ccc(F)cc2)O3)cc1 the results were CASP6 VEID inh -3.
Screening COc1ccc(Oc2c(OC)cc(NCc3ccc(CN)cc3)c3ncccc23)cc1 returned CASP6 VEID inh 21, NSD2 inh 76*, DNMT1 inh 95*, Beacon interf DR >99, DNMT1 confirm 33* and DNMT1 interf -5.
O=C(C1CCC1)N1CC(=O)N2[C@@H](CO)[C@@H](c3ccc(C#CCc4ccccc4)cc3)[C@@H]2C1 was read as CASP6 VEID inh 2.
`Cc1nc2c(c(=O)n1CCC1=CCCCC1)c1nc3ccccc3nc1n2/N=C/c1ccco1` gave NSD2 inh 3, HCV NS3 hel inh 12, DNMT1 inh 76*, DNMT1 confirm 1 and DNMT1 interf -1.
O=C1Nc2ccccc2SC(c2ccccc2)C1O (stereo not drawn) was read as NSD2 inh 3, HCV NS3 hel inh 19, DNMT1 inh 99*, DNMT1 confirm 14 and DNMT1 interf -1.
`CCN(CC)CCNc1nc2cc(OC)c(OC)cc2c2nc(-c3ccccc3)nn12` gave NSD2 inh 1, HCV NS3 hel inh 4, DNMT1 inh 67*, Beacon interf DR >99, DNMT1 confirm 26 and DNMT1 interf -4.
